Measured values published in ChEMBL document CHEMBL1139935, “Discovery of novel indazole-linked triazoles as antifungal agents” (2007).
In brackets after ≈: the same amount, converted by molar mass.

Legend:
Aspergillus terreus = assay: Antifungal activity against Aspergillus terreus ATCC 28301 by broth microdilution assay; format: functional
Aspergillus flavus = assay: Antifungal activity against Aspergillus flavus ATCC MYA-1004 by broth microdilution assay; format: functional
Nakaseomyces glabratus = assay: Antifungal activity against Candida glabrata ATCC 34138 by broth microdilution assay; format: functional
Candida albicans [1] = assay: Antifungal activity against Candida albicans ATCC 36082 by broth microdilution assay; format: functional
Candida tropicalis = assay: Antifungal activity against Candida tropicalis ATCC 750 by broth microdilution assay; format: functional
Pichia kudriavzevii = assay: Antifungal activity against Candida krusei ATCC 6528 by broth microdilution assay; format: functional
Aspergillus fumigatus = assay: Antifungal activity against Aspergillus fumigatus ATCC 16424 by broth microdilution assay; format: functional
Aspergillus niger = assay: Antifungal activity against Aspergillus niger ATCC 9042 by broth microdilution assay; format: functional
Clavispora lusitaniae = assay: Antifungal activity against Candida lusitaniae ATCC 42720 by broth microdilution assay; format: functional
Candida parapsilosis = assay: Antifungal activity against Candida parapsilosis ATCC 21019 by broth microdilution assay; format: functional; settings: Lodderomyces parapsilosis
Cryptococcus neoformans = assay: Antifungal activity against Cryptococcus neoformans ATCC 24065 by broth microdilution assay
Candida albicans [2] = assay: Antifungal activity against systemic Candida albicans ATCC 36082 infection model in ICR mouse assessed as survival at 20 mg/kg, po; format: functional
Procedure, shortened: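 C. albicans ATCC 36082 given systemically, about 5 × 10⁵ cells per animal. Oral dosing at 20 mg/kg once daily started 2 h post-infection and continued for 7 consecutive days. Read-out was mean survival days, compared against an untreated infected control group.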

SMILES | MIC80 (Aspergillus terreus) | MIC80 (Aspergillus flavus) | MIC80 (Nakaseomyces glabratus) | MIC80 (Candida albicans [1]) | MIC80 (Candida tropicalis) | MIC80 (Pichia kudriavzevii) | MIC80 (Aspergillus fumigatus) | MIC80 (Aspergillus niger) | MIC80 (Clavispora lusitaniae) | MIC80 (Candida parapsilosis) | MIC80 (Cryptococcus neoformans) | Survival (Candida albicans [2])
C[C@@H](n1ncc2ccc([N+](=O)[O-])cc21)[C@](O)(Cn1cncn1)c1ccc(F)cc1F | 2 µg/mL (≈ 4.83 µM) | 2 µg/mL (≈ 4.83 µM) | 8 µg/mL (≈ 19.3 µM) | ≤ 0.015 µg/mL | ≤ 0.015 µg/mL | 0.5 µg/mL (≈ 1.21 µM) | 2 µg/mL (≈ 4.83 µM) | 4 µg/mL (≈ 9.65 µM) | ≤ 0.015 µg/mL | ≤ 0.015 µg/mL | 0.25 µg/mL (≈ 0.603 µM) | –
NN(Cc1ccccc1)C[C@](O)(Cn1cncn1)c1ccc(F)cc1F | – | – | – | 1 µg/mL (≈ 2.78 µM) | – | – | – | – | – | – | – | –
C[C@@H](n1ncc2cc(F)ccc21)[C@](O)(Cn1cncn1)c1ccc(F)cc1F | 4 µg/mL (≈ 10.3 µM) | 4 µg/mL (≈ 10.3 µM) | 4 µg/mL (≈ 10.3 µM) | ≤ 0.015 µg/mL | 0.25 µg/mL (≈ 0.645 µM) | 1 µg/mL (≈ 2.58 µM) | 4 µg/mL (≈ 10.3 µM) | 8 µg/mL (≈ 20.7 µM) | ≤ 0.015 µg/mL | 0.125 µg/mL (≈ 0.323 µM) | 0.063 µg/mL (≈ 0.163 µM) | –
Cc1nn([C@H](C)[C@](O)(Cn2cncn2)c2ccc(F)cc2F)c2ccc([N+](=O)[O-])cc12 | 8 µg/mL (≈ 18.7 µM) | 16 µg/mL (≈ 37.3 µM) | 8 µg/mL (≈ 18.7 µM) | 0.015 µg/mL (≈ 0.035 µM) | 4 µg/mL (≈ 9.34 µM) | 4 µg/mL (≈ 9.34 µM) | 4 µg/mL (≈ 9.34 µM) | 16 µg/mL (≈ 37.3 µM) | 0.063 µg/mL (≈ 0.147 µM) | 0.125 µg/mL (≈ 0.292 µM) | 0.25 µg/mL (≈ 0.584 µM) | –
Cc1nn([C@H](C)[C@](O)(Cn2cncn2)c2ccc(F)cc2F)c2ccc(F)cc12 | 4 µg/mL (≈ 9.97 µM) | 8 µg/mL (≈ 19.9 µM) | 8 µg/mL (≈ 19.9 µM) | 0.031 µg/mL (≈ 0.0772 µM) | 4 µg/mL (≈ 9.97 µM) | 4 µg/mL (≈ 9.97 µM) | 4 µg/mL (≈ 9.97 µM) | 16 µg/mL (≈ 39.9 µM) | 0.125 µg/mL (≈ 0.311 µM) | 0.5 µg/mL (≈ 1.25 µM) | 0.5 µg/mL (≈ 1.25 µM) | –
C[C@@H](n1ncc2cc([N+](=O)[O-])ccc21)[C@](O)(Cn1cncn1)c1ccc(F)cc1F | 2 µg/mL (≈ 4.83 µM) | 1 µg/mL (≈ 2.41 µM) | 4 µg/mL (≈ 9.65 µM) | ≤ 0.015 µg/mL | 0.031 µg/mL (≈ 0.0748 µM) | 0.25 µg/mL (≈ 0.603 µM) | 1 µg/mL (≈ 2.41 µM) | 2 µg/mL (≈ 4.83 µM) | ≤ 0.015 µg/mL | 0.031 µg/mL (≈ 0.0748 µM) | 0.063 µg/mL (≈ 0.152 µM) | 12.4 days
C[C@@H](n1cc2ccc([N+](=O)[O-])cc2n1)[C@](O)(Cn1cncn1)c1ccc(F)cc1F | 128 µg/mL (≈ 309 µM) | 32 µg/mL (≈ 77.2 µM) | > 8 µg/mL | 0.063 µg/mL (≈ 0.152 µM) | 8 µg/mL (≈ 19.3 µM) | > 8 µg/mL | 32 µg/mL (≈ 77.2 µM) | 64 µg/mL (≈ 154 µM) | 0.5 µg/mL (≈ 1.21 µM) | 0.25 µg/mL (≈ 0.603 µM) | 0.5 µg/mL (≈ 1.21 µM) | –
C[C@@H](n1cc2cc(F)ccc2n1)[C@](O)(Cn1cncn1)c1ccc(F)cc1F | 0.5 µg/mL (≈ 1.29 µM) | 0.5 µg/mL (≈ 1.29 µM) | 4 µg/mL (≈ 10.3 µM) | ≤ 0.015 µg/mL | 0.125 µg/mL (≈ 0.323 µM) | 0.5 µg/mL (≈ 1.29 µM) | 0.25 µg/mL (≈ 0.645 µM) | 1 µg/mL (≈ 2.58 µM) | ≤ 0.015 µg/mL | 0.031 µg/mL (≈ 0.08 µM) | 0.063 µg/mL (≈ 0.163 µM) | –
C[C@@H](n1ncc2c([N+](=O)[O-])cccc21)[C@](O)(Cn1cncn1)c1ccc(F)cc1F | 1 µg/mL (≈ 2.41 µM) | 2 µg/mL (≈ 4.83 µM) | 2 µg/mL (≈ 4.83 µM) | ≤ 0.015 µg/mL | ≤ 0.015 µg/mL | 1 µg/mL (≈ 2.41 µM) | 1 µg/mL (≈ 2.41 µM) | 2 µg/mL (≈ 4.83 µM) | ≤ 0.015 µg/mL | 0.031 µg/mL (≈ 0.0748 µM) | 0.031 µg/mL (≈ 0.0748 µM) | –
C[C@@H](n1cc2cc(Cl)ccc2n1)[C@](O)(Cn1cncn1)c1ccc(F)cc1F | 0.5 µg/mL (≈ 1.24 µM) | 0.5 µg/mL (≈ 1.24 µM) | 4 µg/mL (≈ 9.91 µM) | ≤ 0.015 µg/mL | 0.031 µg/mL (≈ 0.0768 µM) | 0.125 µg/mL (≈ 0.31 µM) | 0.25 µg/mL (≈ 0.619 µM) | 1 µg/mL (≈ 2.48 µM) | ≤ 0.015 µg/mL | ≤ 0.015 µg/mL | 0.015 µg/mL (≈ 0.0371 µM) | –
C[C@@H](n1ncc2cccc([N+](=O)[O-])c21)[C@](O)(Cn1cncn1)c1ccc(F)cc1F | 2 µg/mL (≈ 4.83 µM) | 1 µg/mL (≈ 2.41 µM) | 4 µg/mL (≈ 9.65 µM) | ≤ 0.015 µg/mL | ≤ 0.015 µg/mL | 0.5 µg/mL (≈ 1.21 µM) | 2 µg/mL (≈ 4.83 µM) | 4 µg/mL (≈ 9.65 µM) | ≤ 0.015 µg/mL | ≤ 0.015 µg/mL | 0.125 µg/mL (≈ 0.302 µM) | –
C[C@@H]1[C@H](O)[C@@H](C)/C=C/C=C/C=C/C=C/C=C/C=C/C=C/[C@H](O[C@@H]2O[C@H](C)[C@@H](O)[C@H](N)[C@@H]2O)C[C@@H]2O[C@](O)(C[C@@H](O)C[C@@H](O)[C@H](O)CC[C@@H](O)C[C@@H](O)CC(=O)O[C@H]1C)C[C@H](O)[C@H]2C(=O)O [AMPHOTERICIN B] | 2 µg/mL (≈ 2.16 µM) | 4 µg/mL (≈ 4.33 µM) | – | – | – | – | 1 µg/mL (≈ 1.08 µM) | 0.5 µg/mL (≈ 0.541 µM) | – | – | – | –
OC(Cn1cncn1)(Cn1cncn1)c1ccc(F)cc1F [FLUCONAZOLE] | > 128 µg/mL | > 128 µg/mL | > 8 µg/mL | 2 µg/mL (≈ 6.53 µM) | > 8 µg/mL | > 8 µg/mL | > 128 µg/mL | > 128 µg/mL | 8 µg/mL (≈ 26.1 µM) | > 8 µg/mL | 8 µg/mL (≈ 26.1 µM) | –
C[C@@H](n1cc2c([N+](=O)[O-])cccc2n1)[C@](O)(Cn1cncn1)c1ccc(F)cc1F | 1 µg/mL (≈ 2.41 µM) | 2 µg/mL (≈ 4.83 µM) | > 8 µg/mL | ≤ 0.015 µg/mL | 1 µg/mL (≈ 2.41 µM) | 4 µg/mL (≈ 9.65 µM) | 1 µg/mL (≈ 2.41 µM) | 4 µg/mL (≈ 9.65 µM) | 0.125 µg/mL (≈ 0.302 µM) | 0.25 µg/mL (≈ 0.603 µM) | 0.063 µg/mL (≈ 0.152 µM) | –
